# Laboratory results: ChEMBL document CHEMBL3297648, “Diterpenoids from the Chinese liverwort Heteroscyphus tener and their antiproliferative effects” (J Nat Prod, 2014)
# Calls of active or inactive are those of the source. No cut-off for these calls is given here.
# Experiments:
# PC-3 [1] = assay: Induction of apoptosis in human PC3 cells assessed as late apoptotic cells at 20 uM after 8 hrs by Annexin V-FITC/propidium iodide staining based flow cytometry (reference value: 7.92%); assay type: functional
# Method in brief: (§1)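 Cells seeded in 6-well plates for 24 h, then given 20 μM for the stated times. Cells were trypsinized, PBS-washed, stained with annexin V-FITC/PI, and analysed immediately by flow cytometry. Means ± SD of three independent experiments; Student's t test against untreated control.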
# DU-145 [2] = assay: Induction of apoptosis in human DU145 cells assessed as increase in caspase-3 activity using Ac-DEVD-AMC as substrate at 20 uM by fluorometric method; assay type: functional, cell-based; settings: TDE = time-dependent effect
# Method in brief: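 Cells treated with 20 μM for the stated times. Pellets lysed on ice 15 min, spun at 14 000g for 15 min at 4 °C. Supernatant assayed in buffer containing CHAPS, 10% glycerol, 2 mM EDTA, 5 mM DTT for 2 h at 37 °C. Fluorescence read at ex 380/em 440 nm.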
# DU-145 [3] = assay: Cell cycle arrest in human DU145 cells assessed as accumulation at S phase at 10 uM after 24 hrs by propidium iodide staining based flow cytometry (reference value: 25.94%); assay type: functional
# [4] = Decrease in cyclin E protein expression in human DU145 cells by western blot analysis; assay type: functional, cell-based; settings: DU-145, TDE = time-dependent effect
# Method in brief: (§2)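 Western blot of cyclin D1, cyclin E, Cdk4 and p21 in PC3 and DU145 lysates. Lysis in RIPA buffer plus protease inhibitors, BCA quantification, 12% SDS-PAGE, nitrocellulose transfer, milk block, primaries overnight at 4 °C, secondary 1:2000 for 45 min, ECL read-out. GAPDH served as loading control.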
# PC-3 [5] = assay: Induction of apoptosis in human PC3 cells at 20 uM by Annexin V-FITC/propidium iodide staining based flow cytometry; assay type: functional, cell-based; settings: TDE = time-dependent effect; method in brief: as §1
# DU-145 [6] = assay: Induction of DNA damage in human DU145 cells assessed as gamma-H2AX phosphorylation at ser139 at 20 uM by western blot analysis; assay type: functional, cell-based; settings: TDE = time-dependent effect
# Method in brief: (§3)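 Cells treated at 20 μM for various times, lysed in RIPA buffer with protease/phosphatase inhibitors, protein quantified by BCA. Equal protein run on 12% SDS-PAGE, transferred to nitrocellulose, blocked 1 h in 5% milk/TBST, primary antibodies overnight at 4 °C, secondary 1:2000 for 45 min, ECL detection on film. GAPDH used as loading control.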
# PC-3 [7] = assay: Induction of apoptosis in human PC3 cells assessed as PARP cleavage at 20 uM after 12 hrs by western blot analysis; assay type: functional, cell-based
# Method in brief: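 Cells exposed to 20 μM for the stated times. Lysis in RIPA plus protease inhibitors, BCA protein assay, equal protein on 12% SDS-PAGE, transfer to nitrocellulose. Blocking in 5% milk/TBST 1 h; primary antibodies overnight at 4 °C; secondary 1:2000 for 45 min; ECL detection. GAPDH served as loading control.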
# DU-145 [8] = assay: Cell cycle arrest in human DU145 cells assessed as accumulation at G0/G1 phase at 20 uM after 24 hrs by propidium iodide staining based flow cytometry (reference value: 63.34%); assay type: functional
# DU-145 [9] = assay: Induction of apoptosis in human DU145 cells assessed as necrotic cells at 20 uM after 4 hrs by Annexin V-FITC/propidium iodide staining based flow cytometry (reference value: 0.21%); assay type: functional; method in brief: as §1
# [10] = Decrease in ChK1 protein expression in human DU145 cells at 20 uM after 2 to 48 hrs by western blot analysis; assay type: functional, cell-based; settings: DU-145; method in brief: as §3
# PC-3 [11] = assay: Induction of apoptosis in human PC3 cells assessed as early apoptotic cells at 20 uM after 24 hrs by Annexin V-FITC/propidium iodide staining based flow cytometry (reference value: 0.79%); assay type: functional; method in brief: as §1
# [12] = Cell cycle arrest in human PC3 cells assessed as accumulation at subG1 phase at 10 uM after 24 hrs by propidium iodide staining based flow cytometry (reference value: 0.13%); assay type: functional; settings: PC-3
# [13] = Cell cycle arrest in human PC3 cells assessed as accumulation at subG1 phase at 20 uM after 24 hrs by propidium iodide staining based flow cytometry (reference value: 0.13%); assay type: functional; settings: PC-3
# [14] = molecular target: Serine/threonine-protein kinase ATR (Homo sapiens) (UniProt Q13535); assay: Activation of ATR in human DU145 cells assessed as ChK1 phosphorylation at Ser296 at 20 uM after 12 hrs by western blot analysis; assay type: cell-based; settings: DU-145; method in brief: as §3
# DU-145 [15] = assay: Induction of apoptosis in human DU145 cells assessed as early apoptotic cells at 20 uM after 8 hrs by Annexin V-FITC/propidium iodide staining based flow cytometry (reference value: 1.60%); assay type: functional; method in brief: as §1
# [16] = Decrease in BRCA1 protein expression in human DU145 cells at 20 uM after 2 to 48 hrs by western blot analysis; assay type: functional, cell-based; settings: DU-145; method in brief: as §3
# DU-145 [17] = assay: Increase in p21CIP1 protein expression in human DU145 cells after 2 to 48 hrs by western blot analysis; assay type: functional, cell-based; method in brief: as §2
# DU-145 [18] = assay: Induction of apoptosis in human DU145 cells assessed as late apoptotic cells at 20 uM after 8 hrs by Annexin V-FITC/propidium iodide staining based flow cytometry (reference value: 1.53%); assay type: functional; method in brief: as §1
# DU-145 [19] = assay: Induction of apoptosis in human DU145 cells assessed as early apoptotic cells at 20 uM after 24 hrs by Annexin V-FITC/propidium iodide staining based flow cytometry (reference value: 1.60%); assay type: functional; method in brief: as §1
# NCI-H1299 = assay: Antiproliferative activity against human NCI-H1299 cells assessed as inhibition of cell viability after 24 hrs by MTT assay; assay type: functional, cell-based; settings: NCI-H1299, 24 h
# Method in brief: (§4)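 Cells grown to 50–70% confluence (RWPE1 in K-SFM with pituitary extract and EGF; the other lines in RPMI 1640 with 10% FBS), 5% CO2, 37 °C. Treated for 24 h with DMSO vehicle, compounds, or cisplatin as positive control. MTT (5 mg/mL) added for 4 h, formazan dissolved in DMSO, absorbance read at 570 nm. Viability taken relative to untreated cells after blank subtraction, IC50 fitted from % viability, at least three experiments.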
# [20] = Cell cycle arrest in human PC3 cells assessed as accumulation at G2/M phase at 10 uM after 24 hrs by propidium iodide staining based flow cytometry (reference value: 10.43%); assay type: functional; settings: PC-3
# PC-3 [21] = assay: Induction of apoptosis in human PC3 cells assessed as late apoptotic cells at 20 uM after 12 hrs by Annexin V-FITC/propidium iodide staining based flow cytometry (reference value: 7.92%); assay type: functional; method in brief: as §1
# PC-3 [22] = assay: Induction of DNA damage in human PC3 cells assessed as gamma-H2AX phosphorylation at ser139 at 20 uM by western blot analysis; assay type: functional, cell-based; settings: TDE = time-dependent effect; method in brief: as §3
# DU-145 [23] = assay: Cell cycle arrest in human DU145 cells assessed as accumulation at subG1 phase at 10 uM after 24 hrs by propidium iodide staining based flow cytometry (reference value: 0.28%); assay type: functional
# DU-145 [24] = assay: Antiproliferative activity against human DU145 cells assessed as inhibition of cell viability after 24 hrs by MTT assay; assay type: functional, cell-based; settings: DU-145, 24 h; method in brief: as §4
# PC-3 [25] = assay: Induction of apoptosis in human PC3 cells assessed as necrotic cells at 20 uM after 4 hrs by Annexin V-FITC/propidium iodide staining based flow cytometry (reference value: 0.98%); assay type: functional; method in brief: as §1
# DU-145 [26] = assay: Induction of apoptosis in human DU145 cells assessed as early apoptotic cells at 20 uM after 4 hrs by Annexin V-FITC/propidium iodide staining based flow cytometry (reference value: 1.60%); assay type: functional; method in brief: as §1
# Sequence of Serine/threonine-protein kinase ATR (Homo sapiens) (Q13535 whole entry, looked up): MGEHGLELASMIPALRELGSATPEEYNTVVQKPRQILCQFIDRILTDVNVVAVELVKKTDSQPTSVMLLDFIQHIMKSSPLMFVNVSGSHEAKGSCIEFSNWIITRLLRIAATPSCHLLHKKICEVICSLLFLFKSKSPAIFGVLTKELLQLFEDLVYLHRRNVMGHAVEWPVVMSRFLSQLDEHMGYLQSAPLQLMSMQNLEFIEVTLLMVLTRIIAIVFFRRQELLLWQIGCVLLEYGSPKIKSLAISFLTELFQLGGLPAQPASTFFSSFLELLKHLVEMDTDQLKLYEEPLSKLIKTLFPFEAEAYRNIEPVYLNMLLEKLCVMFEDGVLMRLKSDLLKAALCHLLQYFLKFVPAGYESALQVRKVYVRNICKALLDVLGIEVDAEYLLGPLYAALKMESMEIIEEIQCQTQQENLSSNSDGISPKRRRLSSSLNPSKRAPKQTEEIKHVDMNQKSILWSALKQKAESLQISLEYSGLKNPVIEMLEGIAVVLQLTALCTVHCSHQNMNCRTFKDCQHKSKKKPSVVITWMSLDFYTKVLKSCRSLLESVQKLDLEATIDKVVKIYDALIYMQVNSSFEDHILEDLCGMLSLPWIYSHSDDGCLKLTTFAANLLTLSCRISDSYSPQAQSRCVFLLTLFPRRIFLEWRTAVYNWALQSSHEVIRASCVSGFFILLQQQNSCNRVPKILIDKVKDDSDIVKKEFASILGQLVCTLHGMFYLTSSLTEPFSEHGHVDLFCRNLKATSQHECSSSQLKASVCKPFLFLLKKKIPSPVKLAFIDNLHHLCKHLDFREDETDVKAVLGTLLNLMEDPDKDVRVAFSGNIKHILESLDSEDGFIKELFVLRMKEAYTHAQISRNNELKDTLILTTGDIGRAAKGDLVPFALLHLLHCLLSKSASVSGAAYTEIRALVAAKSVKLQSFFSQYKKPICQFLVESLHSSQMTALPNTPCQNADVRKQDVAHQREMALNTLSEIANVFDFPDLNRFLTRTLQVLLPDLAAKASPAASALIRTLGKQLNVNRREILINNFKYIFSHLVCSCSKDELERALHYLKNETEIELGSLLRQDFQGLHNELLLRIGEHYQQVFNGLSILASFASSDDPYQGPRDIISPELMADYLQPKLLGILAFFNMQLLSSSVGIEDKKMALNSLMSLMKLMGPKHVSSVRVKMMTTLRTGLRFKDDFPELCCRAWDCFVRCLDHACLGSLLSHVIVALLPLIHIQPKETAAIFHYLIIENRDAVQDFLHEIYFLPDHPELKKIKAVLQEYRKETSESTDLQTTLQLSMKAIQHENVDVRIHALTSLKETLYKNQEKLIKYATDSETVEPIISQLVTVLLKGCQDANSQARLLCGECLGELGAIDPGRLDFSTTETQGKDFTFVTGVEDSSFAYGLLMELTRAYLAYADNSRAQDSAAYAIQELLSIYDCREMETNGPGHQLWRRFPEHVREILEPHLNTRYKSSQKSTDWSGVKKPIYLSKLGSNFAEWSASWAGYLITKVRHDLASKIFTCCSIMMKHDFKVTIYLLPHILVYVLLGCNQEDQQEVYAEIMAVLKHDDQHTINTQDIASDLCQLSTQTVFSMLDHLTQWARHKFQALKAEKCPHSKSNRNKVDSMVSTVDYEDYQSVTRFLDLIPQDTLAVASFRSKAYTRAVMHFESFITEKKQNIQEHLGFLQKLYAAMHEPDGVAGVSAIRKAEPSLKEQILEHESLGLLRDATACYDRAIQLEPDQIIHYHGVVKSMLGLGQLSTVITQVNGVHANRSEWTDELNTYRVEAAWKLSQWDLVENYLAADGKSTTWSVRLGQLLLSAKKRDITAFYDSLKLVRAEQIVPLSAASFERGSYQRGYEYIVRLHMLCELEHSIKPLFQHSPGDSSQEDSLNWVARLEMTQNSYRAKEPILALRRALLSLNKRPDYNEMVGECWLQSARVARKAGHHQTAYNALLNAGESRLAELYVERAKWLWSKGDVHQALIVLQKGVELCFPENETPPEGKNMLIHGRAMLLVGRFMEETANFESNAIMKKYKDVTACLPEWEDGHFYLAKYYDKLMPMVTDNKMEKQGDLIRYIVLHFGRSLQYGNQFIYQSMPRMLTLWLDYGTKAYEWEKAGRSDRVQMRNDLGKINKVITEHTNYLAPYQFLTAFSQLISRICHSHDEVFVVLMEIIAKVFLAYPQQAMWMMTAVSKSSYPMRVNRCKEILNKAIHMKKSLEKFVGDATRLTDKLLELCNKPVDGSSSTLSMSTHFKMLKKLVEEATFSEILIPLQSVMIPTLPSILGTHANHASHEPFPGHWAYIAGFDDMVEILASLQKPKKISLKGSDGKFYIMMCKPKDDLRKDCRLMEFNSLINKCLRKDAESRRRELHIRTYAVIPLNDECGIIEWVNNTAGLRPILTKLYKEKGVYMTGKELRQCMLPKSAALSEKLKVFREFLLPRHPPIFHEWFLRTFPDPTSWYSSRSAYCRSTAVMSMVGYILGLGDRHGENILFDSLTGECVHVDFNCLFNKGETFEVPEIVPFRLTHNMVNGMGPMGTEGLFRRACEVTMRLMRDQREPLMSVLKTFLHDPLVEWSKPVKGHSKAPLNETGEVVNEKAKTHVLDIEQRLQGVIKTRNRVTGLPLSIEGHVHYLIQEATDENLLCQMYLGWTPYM
structure (smiles),measurement,setting,value
C=C[C@@](C)(O)CC[C@@H]1C(C)=CC[C@@H]2C(C)(C)CCC[C@@]12C,Activity,PC-3 [1],15.29%
same,Activity,DU-145 [2],tde
same,Activity,DU-145 [3],21.68%
same,inhibition,[4],tde
same,Activity,PC-3 [5],tde
same,Activity,DU-145 [6],tde
same,Activity,PC-3 [7],Active
same,Activity,DU-145 [8],75.55%
same,Activity,DU-145 [9],1.54%
same,inhibition,[10],Active
same,Activity,PC-3 [11],1.61%
same,Activity,[12],1.94%
same,Activity,[13],2.39%
same,Activity,[14],Active
same,Activity,DU-145 [15],4.56%
same,inhibition,[16],inactive
same,Activity,DU-145 [17],Active
same,Activity,DU-145 [18],8.94%
same,Activity,DU-145 [19],7.16%
same,IC50,NCI-H1299,35.1 µM
same,Activity,[20],11.1%
same,Activity,PC-3 [21],12.66%
same,Activity,PC-3 [22],tde
same,Activity,DU-145 [23],1.97%
same,IC50,DU-145 [24],28.5 µM
same,Activity,PC-3 [25],2.75%
same,Activity,DU-145 [26],4%
